The values below come from ChEMBL document CHEMBL4038325, “Opioid Receptor Modulators with a Cinnamyl Group” (J Med Chem, 2017).

What is called inhibition is the change of the read-out against control, counted positive when it falls.

Data set [1] deals with T1, Mu-type opioid receptor (Homo sapiens, UniProt P35372). Put plainly: Agonist activity at recombinant human MOR expressed in HEK293T cells assessed as inhibition of forskolin-stimulated cAMP level at 10 uM preincubated for 15 to 20 mins followed by forskolin addition by GloSensor assay relative to control. The format is functional, cell-based. Conditions: HEK-293T. An outline of the steps: (§1)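 HEK293T transiently co-transfected (calcium phosphate) with DOR or MOR plus pGloSensor-22F. Cells were loaded with luciferin in HBSS/20 mM HEPES pH 7.4 for 90 min, then given compound in triplicate for 15-20 min at 37°C. Forskolin added (final 10 µM); luminescence read. cAMP signal normalized to forskolin-alone control.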
A general note: Changes in cAMP serve as a functional read-out for many G protein-coupled receptors.

For data set [2], the target named is T2, Kappa-type opioid receptor (Homo sapiens, UniProt P41145). Conditions: HEK-293T, at 10 µM.
In data set [3] the target is T1, Mu-type opioid receptor. Conditions: HEK-293T, at 10 µM.
For data set [4], the target named is T2, Kappa-type opioid receptor. Put plainly: Agonist activity at recombinant human KOR expressed in HEK293T cells assessed as inhibition of forskolin-stimulated cAMP level preincubated for 15 to 20 mins followed by forskolin addition by GloSensor assay. Conditions: for inhibition: HEK-293T. The format is functional, cell-based. The gist of the method: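 HEK293T transiently transfected with hKOR plus GloSensor-22F plasmid. Compounds (10 µM to 10 pM, triplicate) added for 15-20 min at 37°C, then forskolin added (final 10 µM). Luminescence of live cells normalized to % forskolin-alone control. IC50 from non-linear regression; two independent experiments.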

Data set [5] concerns the target Delta-type opioid receptor (Homo sapiens) (UniProt P41143). Put plainly: Antagonist activity at recombinant human DOR expressed in HEK293T cells assessed as reduction in DADLE-induced inhibition of forskolin-stimulated cAMP level at 10 uM preincubated for 15 to 20 mins followed by DADLE and forskolin addition by GloSensor assay relative to control. Conditions: HEK-293T. The format is functional, cell-based. The gist of the method:
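HEK293T transiently expressing DOR plus GloSensor-22F were given compound in triplicate for 15-20 min at 37°C. DADLE (1 µM) was then added, followed by forskolin (10 µM); luminescence read. Signal normalized to % control (agonist + forskolin).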

Data set [6] concerns the target T1, Mu-type opioid receptor. It counts as functional, cell-based, HEK-293T.
Data set [7] has as its target T2, Kappa-type opioid receptor. Conditions: HEK-293T, at 10 µM. This is another data set of the same source.
The target in data set [8] is Delta-type opioid receptor (Homo sapiens) (UniProt P41143). Nature of the data set: Agonist activity at recombinant human DOR expressed in HEK293T cells assessed as inhibition of forskolin-stimulated cAMP level at 10 uM preincubated for 15 to 20 mins followed by forskolin addition by GloSensor assay relative to control. Conditions: HEK-293T. The format is functional, cell-based. The gist of the method: as §1

The subject of data set [9] is Mus musculus. Put plainly: Analgesic activity in C57BL/6J mouse assessed as tail withdrawal latency at 10 mg/kg measured after 30 mins in presence of KOR antagonist norBNI by tail flick test. It counts as functional, organism-based. An outline of the steps: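 Male C57BL/6J mice (5-6/group) received norBNI 10 mg/kg i.p. 30 min before test compound at 10 mg/kg i.p. Tail withdrawal latency in 52 ± 0.5°C water was measured at the 30 min time point, three readings, by a blinded observer.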
On the technique in general: Thermal pain tests record how soon the animal reacts.

The target of data set [10] is T3, D(2) dopamine receptor (Homo sapiens, UniProt P14416). Nature of the data set: Antagonist activity at dopamine D2 receptor (unknown origin) at 10 uM. The gist of the method:
(§2)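 Primary screen, agonist and antagonist modes, each receptor tested separately. Compounds at 10 µM in triplicate; response taken as % inhibition or stimulation relative to control. Compounds giving at least 50% effect were then run over 10 µM to 10 pM to obtain EC50/IC50.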

Data set [11] deals with Histamine H1 receptor (Homo sapiens) (UniProt P35367). Nature of the data set: Agonist activity at histamine H1 receptor (unknown origin) at 10 uM. The gist of the method:
as §2

The test system of data set [12] is Mus musculus. Nature of the data set: Analgesic activity in C57BL/6J mouse assessed as tail withdrawal latency at 10 mg/kg by tail flick test. It counts as functional, organism-based. The gist of the method:
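Male C57BL/6J mice, 6-8 weeks, 22-25 g; 5-6 per group. Dosed 10 mg/kg i.p. Distal third of tail immersed in 52 ± 0.5°C water; latency recorded three times per time point by a blinded observer. Latency expressed as % of baseline taken 15 min before dosing, followed over time; area under curve also calculated.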

The target in data set [13] is Histamine H1 receptor (Homo sapiens) (UniProt P35367). Put plainly: Antagonist activity at histamine H1 receptor (unknown origin) at 10 uM. An outline of the steps: as §2
For data set [14], the target named is T3, D(2) dopamine receptor. Nature of the data set: Agonist activity at dopamine D2 receptor (unknown origin) at 10 uM. The gist of the method:
as §2

Active and inactive are the calls of the source. No cut-off for these calls is given here.

Sequence of Histamine H1 receptor (Homo sapiens) (P35367 whole entry): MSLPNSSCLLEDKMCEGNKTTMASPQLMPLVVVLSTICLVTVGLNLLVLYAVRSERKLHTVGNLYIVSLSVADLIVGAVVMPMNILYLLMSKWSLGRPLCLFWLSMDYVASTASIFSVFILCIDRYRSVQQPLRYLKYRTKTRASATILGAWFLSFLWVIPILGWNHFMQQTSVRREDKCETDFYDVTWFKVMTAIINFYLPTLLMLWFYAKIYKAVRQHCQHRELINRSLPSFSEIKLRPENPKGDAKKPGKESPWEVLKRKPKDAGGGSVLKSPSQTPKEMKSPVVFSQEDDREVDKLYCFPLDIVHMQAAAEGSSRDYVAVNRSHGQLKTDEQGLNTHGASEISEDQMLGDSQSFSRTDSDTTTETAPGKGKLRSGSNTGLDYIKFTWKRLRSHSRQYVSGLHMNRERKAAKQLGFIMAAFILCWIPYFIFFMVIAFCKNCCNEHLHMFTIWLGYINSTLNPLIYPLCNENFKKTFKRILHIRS
T3 sequence (P14416 whole entry): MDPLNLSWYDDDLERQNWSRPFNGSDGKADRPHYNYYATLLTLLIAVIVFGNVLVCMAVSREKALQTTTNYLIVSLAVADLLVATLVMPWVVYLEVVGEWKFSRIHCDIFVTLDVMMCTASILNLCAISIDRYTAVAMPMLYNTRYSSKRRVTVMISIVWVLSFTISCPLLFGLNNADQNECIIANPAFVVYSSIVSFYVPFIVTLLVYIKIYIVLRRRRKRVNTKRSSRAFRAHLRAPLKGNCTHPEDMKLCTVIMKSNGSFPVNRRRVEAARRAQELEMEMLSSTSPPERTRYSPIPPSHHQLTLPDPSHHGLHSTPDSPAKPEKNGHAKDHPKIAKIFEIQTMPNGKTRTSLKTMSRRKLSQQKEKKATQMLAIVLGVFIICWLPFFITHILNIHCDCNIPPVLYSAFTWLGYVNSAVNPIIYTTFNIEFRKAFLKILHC
T2 sequence (P41145 whole entry): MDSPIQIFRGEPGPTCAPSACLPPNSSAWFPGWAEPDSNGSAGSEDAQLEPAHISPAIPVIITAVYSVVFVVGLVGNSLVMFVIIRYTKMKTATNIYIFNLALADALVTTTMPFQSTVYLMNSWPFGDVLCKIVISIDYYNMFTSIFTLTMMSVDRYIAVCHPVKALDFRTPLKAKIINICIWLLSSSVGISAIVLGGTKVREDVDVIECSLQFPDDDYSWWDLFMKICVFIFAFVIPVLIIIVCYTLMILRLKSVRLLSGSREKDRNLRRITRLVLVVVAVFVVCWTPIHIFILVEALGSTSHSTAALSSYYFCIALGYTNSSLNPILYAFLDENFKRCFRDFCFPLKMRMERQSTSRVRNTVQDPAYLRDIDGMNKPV
Sequence of Delta-type opioid receptor (Homo sapiens) (P41143 whole entry): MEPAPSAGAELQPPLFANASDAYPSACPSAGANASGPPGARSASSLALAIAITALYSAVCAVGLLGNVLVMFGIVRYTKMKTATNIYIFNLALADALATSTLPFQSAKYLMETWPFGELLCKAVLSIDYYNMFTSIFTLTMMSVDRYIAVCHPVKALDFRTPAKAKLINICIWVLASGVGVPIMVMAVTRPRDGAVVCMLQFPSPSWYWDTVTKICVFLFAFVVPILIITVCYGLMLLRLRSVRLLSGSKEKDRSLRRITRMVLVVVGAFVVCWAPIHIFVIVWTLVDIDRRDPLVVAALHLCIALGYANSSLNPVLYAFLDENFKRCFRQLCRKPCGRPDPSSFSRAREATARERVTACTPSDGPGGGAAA
T1 sequence (P35372 whole entry): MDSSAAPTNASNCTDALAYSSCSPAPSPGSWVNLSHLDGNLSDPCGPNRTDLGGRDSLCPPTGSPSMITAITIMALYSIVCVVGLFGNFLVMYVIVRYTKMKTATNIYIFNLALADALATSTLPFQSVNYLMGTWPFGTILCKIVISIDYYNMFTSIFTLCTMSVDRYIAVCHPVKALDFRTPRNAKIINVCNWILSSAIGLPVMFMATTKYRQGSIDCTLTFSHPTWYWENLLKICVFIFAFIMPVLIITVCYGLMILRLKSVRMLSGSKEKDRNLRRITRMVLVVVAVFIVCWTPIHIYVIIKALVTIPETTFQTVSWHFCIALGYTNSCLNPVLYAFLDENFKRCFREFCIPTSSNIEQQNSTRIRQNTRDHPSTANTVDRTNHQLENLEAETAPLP

For `CCCC(NC(=O)/C(=C/c1ccccc1)CN1CCN(c2ccc(O)cc2)CC1)C(=O)O` (stereo not drawn), the inhibition entry (on Mu-type opioid receptor [1]; in data set [2]; at Mu-type opioid receptor [3]; in [4]) was “inactive” each time.

For `CC(C)C[C@H](NC(=O)/C(=C/c1ccccc1)CN1CC[C@@](C)(c2cccc(O)c2)[C@@H](C)C1)C(=O)O`, the inhibition result in [2], in data set [5], in data set [7] and in [8] was “inactive” each time. This compound also came in with an inhibition against Mu-type opioid receptor [3] of 50%. The IC50 at Mu-type opioid receptor [6] (read-out: IC50) was 780 nM; on Mu-type opioid receptor [6] (read-out: pIC50 (converted)), 782 to 794 nM.

With `CC(C)[C@H](NC(=O)/C(=C/c1ccccc1)CN1CCN(c2ccc(Cl)cc2)CC1)C(=O)O`, the outcome (with Mus musculus [9]; in data set [11]) was inactive. The inhibition result (on Mu-type opioid receptor [1]; on Mu-type opioid receptor [3]; in [13]; in data set [5]; in [8]) was “inactive” throughout. In addition, the “inhibition (INH)” value on D(2) dopamine receptor [10] was “Not Active”. For the same compound, the Activity entry was “Dose-dependent effect” in the data set on Mus musculus [12] and “Not Active” at D(2) dopamine receptor [14]. The IC50 in data set [4] (read-out: IC50) is 910 nM; in [4] (read-out: pIC50 (converted)), 910 to 948 nM.

Turning to `O=C(O)CNC(=O)C(Cc1ccccc1)CN1CCN(c2ccccc2O)CC1` (stereo not drawn), the inhibition entry (at Mu-type opioid receptor [1]; in [2]; at Mu-type opioid receptor [3]; in data set [7]) was “inactive” each time.

Regarding `O=C(O)CNC(=O)/C(=C/c1ccccc1)CN1CCN(c2ccc(O)cc2)CC1`, the inhibition result (at Mu-type opioid receptor [1]; in data set [2]; at Mu-type opioid receptor [3]; in data set [4]) was “inactive” each time.

Regarding `C[C@H]1CN(C[C@H](Cc2ccccc2)C(=O)NCC(=O)O)CC[C@@]1(C)c1cccc(O)c1`, the inhibition result in data set [2], in data set [5], in [7] and in data set [8] was “inactive” throughout. The inhibition against Mu-type opioid receptor [3] amounted to 50%.

Regarding `CCOC(=O)C(NC(=O)/C(=C/c1ccccc1)CN1CCN(c2nsc3ccccc23)CC1)C(C)C` (stereo not drawn), the inhibition entry (on Mu-type opioid receptor [1]; at Mu-type opioid receptor [3]; in data set [13]; in [5]; in data set [8]) was “inactive” throughout. For the same compound, the “inhibition (INH)” value on D(2) dopamine receptor [10] is recorded as “Not Active”. In addition, in data set [11], the result was inactive. The Activity result at D(2) dopamine receptor [14] was “Not Active”. Further, the IC50 is 1800 nM in data set [4] (read-out: IC50) and 1910 to 1980 nM in [4] (read-out: pIC50 (converted)).

Turning to `CC(C)C[C@H](NC(=O)/C(=C/c1ccccc1)CN1CCN(c2ccc(O)cc2)CC1)C(=O)O`, the inhibition result (on Mu-type opioid receptor [1]; in data set [2]; on Mu-type opioid receptor [3]; in [4]) was “inactive” in each case.

As to `CCC(C)C(NC(=O)/C(=C/c1ccccc1)CN1CC[C@@](C)(c2cccc(O)c2)[C@@H](C)C1)C(=O)O` (stereo partly drawn), the inhibition entry in [2], in data set [5], in data set [7] and in data set [8] was “inactive” throughout. The compound also came in with an inhibition at Mu-type opioid receptor [3] of 50%. Moreover, the IC50 on Mu-type opioid receptor [6] (read-out: IC50) was 1600 nM; on Mu-type opioid receptor [6] (read-out: pIC50 (converted)), 1600 to 1620 nM.

Consider `COc1ccc(N2CCN(CC(Cc3ccccc3)C(=O)NCC(=O)O)CC2)cc1` (stereo not drawn), for which the inhibition entry (at Mu-type opioid receptor [1]; in data set [2]; on Mu-type opioid receptor [3]; in data set [7]) was “inactive” throughout.

Consider `CCC(C)C(NC(=O)/C(=C/c1ccccc1)CN1CCN(c2ccc(O)cc2)CC1)C(=O)O` (stereo not drawn), for which the inhibition entry (on Mu-type opioid receptor [1]; in data set [2]; at Mu-type opioid receptor [3]; in data set [4]) was “inactive” throughout.

On to `CC(C)[C@H](NC(=O)/C(=C/c1ccccc1)CN1CCN(c2ccc(O)cc2)CC1)C(=O)O`, for which the inhibition entry (at Mu-type opioid receptor [1]; in [2]; on Mu-type opioid receptor [3]; in data set [4]) was “inactive” each time.

As for `Cc1cccc(Oc2ccc(C(=O)N[C@H](CN3CCN(c4cccc(O)c4)[C@@H](C)C3)C(C)C)cc2)c1`, the inhibition result in data set [2] is “Active”.

`COc1ccc(N2CCN(C/C(=C\c3ccccc3)C(=O)NCC(=O)O)CC2)cc1`: the inhibition result (on Mu-type opioid receptor [1]; in data set [2]; on Mu-type opioid receptor [3]; in data set [4]) was “inactive” each time.

For `O=C(O)CNC(=O)C(Cc1ccccc1)CN1CCN(c2ccccc2)CC1` (stereo not drawn), the inhibition entry (at Mu-type opioid receptor [1]; in data set [2]; at Mu-type opioid receptor [3]; in data set [7]) was “inactive” each time.

In the case of `COc1ccccc1N1CCN(CC(Cc2ccccc2)C(=O)NCC(=O)O)CC1` (stereo not drawn), the inhibition result (at Mu-type opioid receptor [1]; in [2]; at Mu-type opioid receptor [3]; in data set [7]) was “inactive” in each case.

As to `CC1(c2cccc(O)c2)CCN(C/C(=C\c2ccccc2)C(=O)O)CC1`, the inhibition entry in data set [2], in data set [5], in [7] and in [8] was “inactive” each time. The inhibition on Mu-type opioid receptor [3] stood at 50%. Besides, the results for the IC50 on Mu-type opioid receptor [6] (read-out: IC50) and at Mu-type opioid receptor [6] (read-out: pIC50 (converted)) were 18 nM and 18.6 to 76.6 nM, respectively.

Turning to `CC(C)[C@H](NC(=O)/C(=C/c1ccccc1)CN1CC[C@@](C)(c2cccc(O)c2)[C@@H](C)C1)C(=O)O`, the inhibition entry in [2], in [5], in [7] and in data set [8] was “inactive” throughout. Further, the inhibition against Mu-type opioid receptor [3] was 50%. In addition, the IC50 was 650 nM at Mu-type opioid receptor [6] (read-out: IC50) and 658 to 661 nM on Mu-type opioid receptor [6] (read-out: pIC50 (converted)).

With `COc1cccc(N2CCN(C/C(=C\c3ccccc3)C(=O)NCC(=O)O)CC2)c1`, the inhibition entry (on Mu-type opioid receptor [1]; in data set [2]; at Mu-type opioid receptor [3]; in data set [4]) was “inactive” throughout.

As to `CCCC(NC(=O)/C(=C/c1ccccc1)CN1CC[C@@](C)(c2cccc(O)c2)[C@@H](C)C1)C(=O)O` (stereo partly drawn), the inhibition entry in data set [2], in [5], in data set [7] and in data set [8] was “inactive” throughout. The compound also displayed an inhibition against Mu-type opioid receptor [3] of 50%. The IC50 on Mu-type opioid receptor [6] (read-out: IC50) is 2320 nM; on Mu-type opioid receptor [6] (read-out: pIC50 (converted)), 2320 to 2340 nM.

For `COc1ccccc1N1CCN(C/C(=C\c2ccccc2)C(=O)NCC(=O)O)CC1`, the inhibition entry (on Mu-type opioid receptor [1]; in [2]; on Mu-type opioid receptor [3]; in data set [4]) was “inactive” each time.

For the compound `COc1ccccc1N1CCN(CCC(C(=O)N(C)C)(c2ccccc2)c2ccccc2)CC1`, on Mu-type opioid receptor [1], the inhibition result is “Active”.

For `O=C(O)CNC(=O)/C(=C/c1ccccc1)CN1CCN(c2cccc(O)c2)CC1`, the inhibition result in data set [2] was “inactive”.
